Measured values published in ChEMBL document CHEMBL1649247, “Fluoroquinolone resistance in Mycobacterium tuberculosis and mutations in gyrA and gyrB” (2009).
Converted amounts (≈) assume the structure as drawn. The source made the active and inactive calls. The rule behind the calls is not given here.

Key:
[1] = test system: Mycobacterium tuberculosis; assay: Antimycobacterial activity against multidrug-resistant Mycobacterium tuberculosis 08-0797 harboring gyrA Ala90Val mutant gene by resazurin microtiter assay; type: functional
Summary of the method: (§1)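 MIC was read by resazurin microtiter assay against ofloxacin, moxifloxacin and gatifloxacin. Isolates were used as fresh Löwenstein-Jensen subcultures kept at 37°C for no longer than 4 weeks.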

[2] = test system: Mycobacterium tuberculosis; assay: Antimycobacterial activity against Mycobacterium tuberculosis 02-1975 harboring gyrA Asp94Gly mutant gene by resazurin microtiter assay; type: functional
Summary of the method: (§2)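 Isolates taken from fresh Löwenstein-Jensen subcultures grown at 37°C for at most 4 weeks. Drug stocks 1 mg/ml in 0.1 N NaOH, filter sterilized, stored at −20°C less than 2 months. MIC read by resazurin microtiter assay following a previously described protocol.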

[3] = test system: Mycobacterium tuberculosis; assay: Antimycobacterial activity against multidrug-resistant Mycobacterium tuberculosis 01-2614 harboring gyrA Asp94Gly mutant gene by resazurin microtiter assay; type: functional; summary of the method: as §2
[4] = test system: Mycobacterium tuberculosis; assay: Antimycobacterial activity against multidrug-resistant Mycobacterium tuberculosis 01-2230 harboring gyrA Asp94Gly mutant gene by resazurin microtiter assay; type: functional; summary of the method: as §2
[5] = test system: Mycobacterium tuberculosis; assay: Antimycobacterial activity against multidrug-resistant Mycobacterium tuberculosis 08-0744 harboring gyrA Asp94Tyr mutant gene by resazurin microtiter assay; type: functional; summary of the method: as §1
[6] = test system: Mycobacterium tuberculosis; assay: Antimycobacterial activity against multidrug-resistant Mycobacterium tuberculosis 08-0810 harboring gyrA Asp94Tyr mutant gene by resazurin microtiter assay; type: functional; summary of the method: as §1
[7] = test system: Mycobacterium tuberculosis; assay: Antimycobacterial activity against multidrug-resistant Mycobacterium tuberculosis 08-0821 harboring gyrA Asp94Tyr mutant gene by resazurin microtiter assay; type: functional; summary of the method: as §1
[8] = test system: Mycobacterium tuberculosis; assay: Antimycobacterial activity against Mycobacterium tuberculosis 04-0649 harboring gyrA Asp94Asn mutant gene by resazurin microtiter assay; type: functional; summary of the method: as §2
[9] = test system: Mycobacterium tuberculosis; assay: Antimycobacterial activity against multidrug-resistant Mycobacterium tuberculosis 01-0172 harboring gyrA Asp94Ala mutant gene by resazurin microtiter assay; type: functional; summary of the method: as §2
[10] = test system: Mycobacterium tuberculosis; assay: Antimycobacterial activity against Mycobacterium tuberculosis 08-0787 harboring gyrA Asp94His mutant gene and deletion of codons 678 and 679 in gyrB mutant gene by resazurin microtiter assay; type: functional; summary of the method: as §2
[11] = test system: Mycobacterium tuberculosis; assay: Antimycobacterial activity against Mycobacterium tuberculosis 08-0745 harboring gyrA Asp89Asn mutant gene by resazurin microtiter assay; type: functional; summary of the method: as §2
[12] = test system: Mycobacterium tuberculosis; assay: Antimycobacterial activity against multidrug-resistant Mycobacterium tuberculosis 02-1234 harboring gyrA Asn533Thr gyrB mutant gene by resazurin microtiter assay; type: functional; summary of the method: as §2
[13] = test system: Mycobacterium tuberculosis; assay: Antimycobacterial activity against multidrug-resistant Mycobacterium tuberculosis 01-2834 by resazurin microtiter assay; type: functional; summary of the method: as §2
[14] = test system: Mycobacterium tuberculosis; assay: Antimycobacterial activity against Mycobacterium tuberculosis 08-0773 harboring gyrA Pro8Ala mutant gene by resazurin microtiter assay; type: functional; summary of the method: as §2
[15] = test system: Mycobacterium tuberculosis; assay: Antimycobacterial activity against multidrug-resistant Mycobacterium tuberculosis 08-0746 by resazurin microtiter assay; type: functional; summary of the method: as §1
[16] = test system: Mycobacterium tuberculosis; assay: Antimycobacterial activity against multidrug-resistant Mycobacterium tuberculosis 08-0757 harboring gyrA Ala90Val mutant gene assessed as microbial susceptibility by agar proportion method; type: functional, organism-based
Summary of the method: (§3)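 Clinical isolates freshly subcultured on Löwenstein-Jensen medium at 37°C for no more than 4 weeks. Susceptibility by standard proportion method on 7H11 agar at breakpoints of 2 mg/liter ofloxacin and 0.5 mg/liter moxifloxacin and gatifloxacin. Drug stocks 1 mg/ml in 0.1 N NaOH, filter sterilized, held at −20°C under 2 months. Isolates scored susceptible or resistant.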

[17] = test system: Mycobacterium tuberculosis; assay: Antimycobacterial activity against multidrug-resistant Mycobacterium tuberculosis 08-0790 harboring gyrA Ala90Val mutant gene assessed as microbial susceptibility by agar proportion method; type: functional, organism-based; summary of the method: as §3
[18] = test system: Mycobacterium tuberculosis; assay: Antimycobacterial activity against multidrug-resistant Mycobacterium tuberculosis 08-0791 harboring gyrA Ala90Val mutant gene assessed as microbial susceptibility by agar proportion method; type: functional, organism-based; summary of the method: as §3
[19] = test system: Mycobacterium tuberculosis; assay: Antimycobacterial activity against multidrug-resistant Mycobacterium tuberculosis 08-0797 harboring gyrA Ala90Val mutant gene assessed as microbial susceptibility by agar proportion method; type: functional, organism-based; summary of the method: as §3
[20] = test system: Mycobacterium tuberculosis; assay: Antimycobacterial activity against multidrug-resistant Mycobacterium tuberculosis 99-1914 harboring gyrA Asp94Gly mutant gene assessed as microbial susceptibility by agar proportion method; type: functional, organism-based; summary of the method: as §3
[21] = test system: Mycobacterium tuberculosis; assay: Antimycobacterial activity against Mycobacterium tuberculosis 02-1975 harboring gyrA Asp94Gly mutant gene assessed as microbial susceptibility by agar proportion method; type: functional, organism-based
Summary of the method: (§4)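 Clinical isolates freshly subcultured on Löwenstein-Jensen medium, held at 37°C no longer than 4 weeks. Fluoroquinolone stocks 1 mg/ml in 0.1 N NaOH, filter sterilized, kept at −20°C under 2 months. Standard proportion method on 7H11 agar; breakpoints 2 mg/liter ofloxacin, 0.5 mg/liter moxifloxacin and gatifloxacin; scored susceptible or resistant.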

[22] = test system: Mycobacterium tuberculosis; assay: Antimycobacterial activity against multidrug-resistant Mycobacterium tuberculosis 01-2230 harboring gyrA Asp94Gly mutant gene assessed as microbial susceptibility by agar proportion method; type: functional, organism-based; summary of the method: as §4
[23] = test system: Mycobacterium tuberculosis; assay: Antimycobacterial activity against Mycobacterium tuberculosis 04-0649 harboring gyrA Asp94Asn mutant gene assessed as microbial susceptibility by agar proportion method; type: functional, organism-based; summary of the method: as §4
[24] = test system: Mycobacterium tuberculosis; assay: Antimycobacterial activity against multidrug-resistant Mycobacterium tuberculosis 02-2399 harboring gyrA Asp94Tyr mutant gene assessed as microbial susceptibility by agar proportion method; type: functional, organism-based; summary of the method: as §4
[25] = test system: Mycobacterium tuberculosis; assay: Antimycobacterial activity against multidrug-resistant Mycobacterium tuberculosis 04-0519 harboring gyrA Ala90Val and Asp94Asn mutant gene assessed as microbial susceptibility by agar proportion method; type: functional, organism-based; summary of the method: as §3
[26] = test system: Mycobacterium tuberculosis; assay: Antimycobacterial activity against Mycobacterium tuberculosis 08-0745 harboring gyrA Asp89Asn mutant gene assessed as microbial susceptibility by agar proportion method; type: functional, organism-based; summary of the method: as §4
[27] = test system: Mycobacterium tuberculosis; assay: Antimycobacterial activity against multidrug-resistant Mycobacterium tuberculosis 01-2834 by agar proportion method; type: functional, organism-based; summary of the method: as §4
[28] = test system: Mycobacterium tuberculosis; assay: Antimycobacterial activity against Mycobacterium tuberculosis 08-0769 harboring gyrA putative promoter mutant gene assessed as microbial susceptibility by agar proportion method; type: functional, organism-based; summary of the method: as §4
[29] = test system: Mycobacterium tuberculosis; assay: Antimycobacterial activity against Mycobacterium tuberculosis 08-0771 harboring gyrA putative promoter mutant gene assessed as microbial susceptibility by agar proportion method; type: functional, organism-based; summary of the method: as §4
[30] = test system: Mycobacterium tuberculosis; assay: Antimycobacterial activity against multidrug-resistant Mycobacterium tuberculosis 08-0779 assessed as microbial susceptibility by agar proportion method; type: functional, organism-based; summary of the method: as §3
[31] = test system: Mycobacterium tuberculosis; assay: Antimycobacterial activity against multidrug-resistant Mycobacterium tuberculosis 02-2934 harboring gyrA Ala90Val mutant gene by resazurin microtiter assay; type: functional; summary of the method: as §2
[32] = test system: Mycobacterium tuberculosis; assay: Antimycobacterial activity against multidrug-resistant Mycobacterium tuberculosis 08-0757 harboring gyrA Ala90Val mutant gene by resazurin microtiter assay; type: functional; summary of the method: as §1

SMILES	MIC [1] [µg/mL]	MIC [2] [µg/mL]	MIC [3] [µg/mL]	MIC [4] [µg/mL]	MIC [6] [µg/mL]	MIC [7] [µg/mL]	MIC [8] [µg/mL]	MIC [9] [µg/mL]	MIC [10] [µg/mL]	MIC [11] [µg/mL]	MIC [12] [µg/mL]	MIC [13] [µg/mL]	MIC [14]	MIC [15] [µg/mL]	Activity [16]	Activity [17]	Activity [18]	Activity [19]	Activity [20]	Activity [21]	further results
COc1c(N2CCNC(C)C2)c(F)cc2c(=O)c(C(=O)O)cn(C3CC3)c12 (centres undefined) [GATIFLOXACIN]	0.5 (≈ 1.33 µM)	1 (≈ 2.66 µM)	1 (≈ 2.66 µM)	1 (≈ 2.66 µM)	1 (≈ 2.66 µM)	1 (≈ 2.66 µM)	1 (≈ 2.66 µM)	0.25 (≈ 0.666 µM)	1 (≈ 2.66 µM)	1 (≈ 2.66 µM)	0.5 (≈ 1.33 µM)	0.5 (≈ 1.33 µM)	<=0.062 mg/L	≤ 0.062	inactive	inactive	inactive	inactive	inactive	inactive	MIC [5]: 1 µg/mL (≈ 2.66 µM); Activity [22]: inactive; Activity [23]: inactive; Activity [24]: inactive; Activity [25]: inactive; Activity [26]: inactive; Activity [27]: inactive; Activity [28]: Active; Activity [29]: Active; Activity [30]: Active; MIC [31]: 0.25 µg/mL (≈ 0.666 µM); MIC [32]: 1 µg/mL (≈ 2.66 µM)
COc1c(N2C[C@@H]3CCCN[C@@H]3C2)c(F)cc2c(=O)c(C(=O)O)cn(C3CC3)c12 [MOXIFLOXACIN]	1 (≈ 2.49 µM)	2 (≈ 4.98 µM)	2 (≈ 4.98 µM)	2 (≈ 4.98 µM)	2 (≈ 4.98 µM)	4 (≈ 9.96 µM)	4 (≈ 9.96 µM)	0.5 (≈ 1.25 µM)	2 (≈ 4.98 µM)	2 (≈ 4.98 µM)	0.5 (≈ 1.25 µM)	1 (≈ 2.49 µM)	<=0.125 mg/L	≤ 0.125	inactive	inactive	inactive	inactive	inactive	inactive	Activity [22]: inactive; Activity [23]: inactive; Activity [24]: inactive; Activity [25]: inactive; Activity [26]: inactive; Activity [27]: inactive; Activity [28]: Active; Activity [29]: Active; Activity [30]: Active; MIC [31]: 0.25 µg/mL (≈ 0.623 µM)
CC1COc2c(N3CCN(C)CC3)c(F)cc3c(=O)c(C(=O)O)cn1c23 (centres undefined) [OFLOXACIN]	4 (≈ 11.1 µM)	8 (≈ 22.1 µM)	16 (≈ 44.3 µM)	8 (≈ 22.1 µM)	8 (≈ 22.1 µM)	8 (≈ 22.1 µM)	16 (≈ 44.3 µM)	4 (≈ 11.1 µM)	4 (≈ 11.1 µM)	4 (≈ 11.1 µM)	1 (≈ 2.77 µM)	4 (≈ 11.1 µM)	0.5 µg/mL (≈ 1.38 µM)	0.5 (≈ 1.38 µM)	inactive	inactive	inactive	inactive	inactive	inactive	MIC [5]: 8 µg/mL (≈ 22.1 µM); Activity [22]: inactive; Activity [23]: inactive; Activity [24]: inactive; Activity [25]: inactive; Activity [26]: inactive; Activity [27]: inactive; Activity [28]: Active; Activity [29]: Active; Activity [30]: Active; MIC [31]: 4 µg/mL (≈ 11.1 µM); MIC [32]: 8 µg/mL (≈ 22.1 µM)
